Results reported in ChEMBL document CHEMBL1938284, “Synthesis and biological activity of novel organoselenium derivatives targeting multiple kinases and capable of inhibiting cancer progression to metastases” (Eur J Med Chem, 2012).
The source made the active and inactive calls. The rule behind the calls is not given here.

Experiments:
[1] = target: Tyrosine-protein kinase ABL1 (Homo sapiens) (UniProt P00519); assay: Inhibition of ABL1 at 1 uM
[2] = target: Vascular endothelial growth factor receptor 2 (Homo sapiens) (UniProt P35968); assay: Inhibition of VEGFR2 at 1 uM
Vascular endothelial growth factor receptor 2 (Homo sapiens), sequence (P35968 whole entry): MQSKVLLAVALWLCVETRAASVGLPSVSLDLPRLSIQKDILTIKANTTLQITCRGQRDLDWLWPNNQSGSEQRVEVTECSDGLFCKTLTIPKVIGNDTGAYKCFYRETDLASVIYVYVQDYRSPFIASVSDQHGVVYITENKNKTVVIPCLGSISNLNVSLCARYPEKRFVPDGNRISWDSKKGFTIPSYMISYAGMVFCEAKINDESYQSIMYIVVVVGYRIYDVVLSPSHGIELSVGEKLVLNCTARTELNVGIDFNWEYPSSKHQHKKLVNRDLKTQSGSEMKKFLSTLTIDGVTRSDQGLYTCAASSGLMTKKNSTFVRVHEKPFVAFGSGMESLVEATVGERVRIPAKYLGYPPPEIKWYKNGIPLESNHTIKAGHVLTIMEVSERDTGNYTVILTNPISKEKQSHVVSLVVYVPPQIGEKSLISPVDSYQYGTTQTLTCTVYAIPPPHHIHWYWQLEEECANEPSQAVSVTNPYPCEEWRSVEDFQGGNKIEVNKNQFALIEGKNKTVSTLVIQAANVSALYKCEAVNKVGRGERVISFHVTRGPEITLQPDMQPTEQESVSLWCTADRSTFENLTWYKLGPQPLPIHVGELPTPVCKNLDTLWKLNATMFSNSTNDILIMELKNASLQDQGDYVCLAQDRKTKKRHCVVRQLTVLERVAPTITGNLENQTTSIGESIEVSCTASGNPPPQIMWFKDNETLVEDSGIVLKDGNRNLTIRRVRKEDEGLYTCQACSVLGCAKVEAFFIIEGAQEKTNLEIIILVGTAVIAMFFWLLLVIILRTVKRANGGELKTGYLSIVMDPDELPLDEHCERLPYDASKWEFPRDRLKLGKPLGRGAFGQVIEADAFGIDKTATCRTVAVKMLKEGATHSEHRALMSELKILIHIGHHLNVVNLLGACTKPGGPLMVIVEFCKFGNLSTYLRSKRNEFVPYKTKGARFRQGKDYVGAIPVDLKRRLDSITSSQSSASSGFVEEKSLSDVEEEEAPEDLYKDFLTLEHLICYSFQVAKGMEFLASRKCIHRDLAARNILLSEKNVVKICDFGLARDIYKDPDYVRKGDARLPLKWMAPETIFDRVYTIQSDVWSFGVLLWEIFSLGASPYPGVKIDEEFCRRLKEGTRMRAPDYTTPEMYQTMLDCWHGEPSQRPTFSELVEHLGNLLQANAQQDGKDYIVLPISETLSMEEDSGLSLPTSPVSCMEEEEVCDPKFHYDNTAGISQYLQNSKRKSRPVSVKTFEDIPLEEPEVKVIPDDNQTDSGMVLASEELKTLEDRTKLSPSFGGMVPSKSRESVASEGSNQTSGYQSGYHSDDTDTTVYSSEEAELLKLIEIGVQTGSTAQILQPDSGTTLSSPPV

[3] = target: Tyrosine-protein kinase Yes (Homo sapiens) (UniProt P07947); assay: Inhibition of YES1 at 1 uM
[4] = target: Tyrosine-protein kinase SYK (Homo sapiens) (UniProt P43405); assay: Inhibition of SYK at 1 uM
[5] = target: Receptor tyrosine-protein kinase erbB-2 (Homo sapiens) (UniProt P04626); assay: Inhibition of HER2 at 1 uM
[6] = target: Ribosomal protein S6 kinase alpha-4 (Homo sapiens) (UniProt O75676); assay: Inhibition of RPS6KA4 at 1 uM
[7] = target: Cyclin-dependent kinase 1/cyclin B1 (Homo sapiens) (UniProt P06493+P14635); assay: Inhibition of CDK1/cyclin B at 1 uM; assay type: protein-complex assay
[8] = target: Serine/threonine-protein kinase pim-1 (Homo sapiens) (UniProt P11309); assay: Inhibition of PIM1 at 1 uM
[9] = target: Hepatocyte growth factor receptor (Homo sapiens) (UniProt P08581); assay: Inhibition of MET at 1 uM
[10] = target: Receptor-type tyrosine-protein kinase FLT3 (Homo sapiens) (UniProt P36888); assay: Inhibition of FLT3 at 1 uM
[11] = target: Tyrosine-protein kinase receptor Tie-1 (Homo sapiens) (UniProt P35590); assay: Inhibition of TIE1 at 1 uM
[12] = target: Tyrosine-protein kinase Fyn (Homo sapiens) (UniProt P06241); assay: Inhibition of FYN at 1 uM
Tyrosine-protein kinase Fyn (Homo sapiens), sequence (P06241 2-537 limits assumed): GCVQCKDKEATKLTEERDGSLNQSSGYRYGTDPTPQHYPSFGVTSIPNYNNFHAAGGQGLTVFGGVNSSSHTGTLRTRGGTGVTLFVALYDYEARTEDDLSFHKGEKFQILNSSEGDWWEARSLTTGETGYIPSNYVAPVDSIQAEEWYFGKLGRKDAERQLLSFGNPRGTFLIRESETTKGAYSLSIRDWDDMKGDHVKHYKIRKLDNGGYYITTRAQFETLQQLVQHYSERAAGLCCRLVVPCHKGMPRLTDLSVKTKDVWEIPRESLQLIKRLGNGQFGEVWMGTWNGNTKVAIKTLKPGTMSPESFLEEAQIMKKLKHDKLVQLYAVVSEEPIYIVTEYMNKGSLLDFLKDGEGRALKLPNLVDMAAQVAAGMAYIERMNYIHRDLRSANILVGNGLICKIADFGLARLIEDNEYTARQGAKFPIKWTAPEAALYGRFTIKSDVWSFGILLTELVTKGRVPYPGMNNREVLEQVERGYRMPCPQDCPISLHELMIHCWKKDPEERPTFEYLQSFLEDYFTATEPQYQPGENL

[13] = target: Protein kinase C alpha type (Homo sapiens, UniProt P17252); assay: Inhibition of PKCalpha at 1 uM
[14] = target: T1, Serine/threonine-protein kinase PLK4 (Homo sapiens) (UniProt O00444); assay: Inhibition of PLK4 at 1 uM
T1 sequence (whole entry): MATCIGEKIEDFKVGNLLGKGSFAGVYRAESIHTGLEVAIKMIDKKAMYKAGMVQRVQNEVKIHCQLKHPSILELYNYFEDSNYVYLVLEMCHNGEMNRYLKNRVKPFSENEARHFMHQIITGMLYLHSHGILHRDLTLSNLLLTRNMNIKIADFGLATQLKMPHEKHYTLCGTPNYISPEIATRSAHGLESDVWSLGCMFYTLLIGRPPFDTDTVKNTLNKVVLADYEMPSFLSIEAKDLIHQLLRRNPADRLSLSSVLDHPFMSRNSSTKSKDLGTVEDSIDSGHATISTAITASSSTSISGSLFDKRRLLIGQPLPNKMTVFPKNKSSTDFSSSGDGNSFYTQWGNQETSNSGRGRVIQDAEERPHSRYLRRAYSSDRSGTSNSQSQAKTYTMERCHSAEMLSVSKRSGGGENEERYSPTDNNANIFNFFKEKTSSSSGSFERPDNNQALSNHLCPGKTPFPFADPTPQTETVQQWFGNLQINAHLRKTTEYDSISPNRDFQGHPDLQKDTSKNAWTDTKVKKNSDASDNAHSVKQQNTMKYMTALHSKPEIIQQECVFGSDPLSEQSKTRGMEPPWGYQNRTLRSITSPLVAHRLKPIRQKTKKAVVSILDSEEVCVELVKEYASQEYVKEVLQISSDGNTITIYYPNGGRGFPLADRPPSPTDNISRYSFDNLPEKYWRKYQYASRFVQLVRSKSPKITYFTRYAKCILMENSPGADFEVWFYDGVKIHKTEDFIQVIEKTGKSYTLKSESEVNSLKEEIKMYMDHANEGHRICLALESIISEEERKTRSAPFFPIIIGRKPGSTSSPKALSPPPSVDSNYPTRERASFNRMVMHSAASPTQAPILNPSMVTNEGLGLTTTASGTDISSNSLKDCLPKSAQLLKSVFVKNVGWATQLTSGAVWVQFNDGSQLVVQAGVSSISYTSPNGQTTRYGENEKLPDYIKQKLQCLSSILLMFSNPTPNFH

[15] = target: Proto-oncogene tyrosine-protein kinase Src (Homo sapiens) (UniProt P12931); assay: Inhibition of SRC at 1 uM
Proto-oncogene tyrosine-protein kinase Src (Homo sapiens), sequence (P12931 2-536 limits assumed): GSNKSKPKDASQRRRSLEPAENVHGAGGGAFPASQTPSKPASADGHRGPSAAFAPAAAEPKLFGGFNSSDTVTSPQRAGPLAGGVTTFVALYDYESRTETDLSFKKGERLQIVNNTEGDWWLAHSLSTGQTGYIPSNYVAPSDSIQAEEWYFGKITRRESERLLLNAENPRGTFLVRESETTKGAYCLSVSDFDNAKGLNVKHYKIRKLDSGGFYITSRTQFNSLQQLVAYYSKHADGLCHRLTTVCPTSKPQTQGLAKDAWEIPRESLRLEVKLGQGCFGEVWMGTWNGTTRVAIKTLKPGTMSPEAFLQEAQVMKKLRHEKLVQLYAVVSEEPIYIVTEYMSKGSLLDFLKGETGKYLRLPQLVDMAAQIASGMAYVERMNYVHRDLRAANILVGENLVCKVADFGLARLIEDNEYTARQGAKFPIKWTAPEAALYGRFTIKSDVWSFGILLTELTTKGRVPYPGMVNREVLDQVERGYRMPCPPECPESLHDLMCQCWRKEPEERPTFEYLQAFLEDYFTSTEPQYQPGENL

[16] = target: Serine/threonine-protein kinase PAK 1 (Homo sapiens) (UniProt Q13153); assay: Inhibition of PAK1 at 1 uM
Serine/threonine-protein kinase PAK 1 (Homo sapiens), sequence (Q13153 whole entry): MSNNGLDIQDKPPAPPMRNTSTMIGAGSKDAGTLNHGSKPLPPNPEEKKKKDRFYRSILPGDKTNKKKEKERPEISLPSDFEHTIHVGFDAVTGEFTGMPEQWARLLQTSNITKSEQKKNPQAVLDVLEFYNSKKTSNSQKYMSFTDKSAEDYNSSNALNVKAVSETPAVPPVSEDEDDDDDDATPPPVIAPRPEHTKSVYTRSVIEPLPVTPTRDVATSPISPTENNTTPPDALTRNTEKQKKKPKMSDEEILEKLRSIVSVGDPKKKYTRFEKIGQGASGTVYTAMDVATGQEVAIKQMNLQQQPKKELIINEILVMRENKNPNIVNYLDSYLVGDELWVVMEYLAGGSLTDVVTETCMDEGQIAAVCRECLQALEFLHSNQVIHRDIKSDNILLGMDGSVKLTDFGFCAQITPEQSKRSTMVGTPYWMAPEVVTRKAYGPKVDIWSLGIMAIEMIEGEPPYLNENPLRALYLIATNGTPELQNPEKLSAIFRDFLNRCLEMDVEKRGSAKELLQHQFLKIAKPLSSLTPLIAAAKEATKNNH

[17] = target: Tyrosine-protein kinase Lyn (Homo sapiens) (UniProt P07948); assay: Inhibition of LYN at 1 uM
Tyrosine-protein kinase Lyn (Homo sapiens), sequence (P07948 2-512 limits assumed): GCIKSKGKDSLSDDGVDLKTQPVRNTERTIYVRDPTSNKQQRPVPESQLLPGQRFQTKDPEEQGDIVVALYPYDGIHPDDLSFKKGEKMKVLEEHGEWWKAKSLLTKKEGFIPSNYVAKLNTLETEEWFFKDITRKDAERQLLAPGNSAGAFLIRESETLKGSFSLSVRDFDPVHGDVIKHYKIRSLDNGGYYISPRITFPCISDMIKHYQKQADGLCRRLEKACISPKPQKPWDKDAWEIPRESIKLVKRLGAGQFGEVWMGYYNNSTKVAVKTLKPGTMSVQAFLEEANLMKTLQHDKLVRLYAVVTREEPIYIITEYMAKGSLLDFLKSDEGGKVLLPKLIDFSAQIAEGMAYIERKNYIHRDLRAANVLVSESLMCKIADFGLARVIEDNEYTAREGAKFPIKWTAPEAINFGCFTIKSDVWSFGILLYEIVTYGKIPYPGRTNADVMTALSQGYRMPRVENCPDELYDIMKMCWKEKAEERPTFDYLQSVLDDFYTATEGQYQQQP

[18] = target: BDNF/NT-3 growth factors receptor (Homo sapiens) (UniProt Q16620); assay: Inhibition of TRKB at 1 uM
BDNF/NT-3 growth factors receptor (Homo sapiens), sequence (Q16620 32-822 limits assumed): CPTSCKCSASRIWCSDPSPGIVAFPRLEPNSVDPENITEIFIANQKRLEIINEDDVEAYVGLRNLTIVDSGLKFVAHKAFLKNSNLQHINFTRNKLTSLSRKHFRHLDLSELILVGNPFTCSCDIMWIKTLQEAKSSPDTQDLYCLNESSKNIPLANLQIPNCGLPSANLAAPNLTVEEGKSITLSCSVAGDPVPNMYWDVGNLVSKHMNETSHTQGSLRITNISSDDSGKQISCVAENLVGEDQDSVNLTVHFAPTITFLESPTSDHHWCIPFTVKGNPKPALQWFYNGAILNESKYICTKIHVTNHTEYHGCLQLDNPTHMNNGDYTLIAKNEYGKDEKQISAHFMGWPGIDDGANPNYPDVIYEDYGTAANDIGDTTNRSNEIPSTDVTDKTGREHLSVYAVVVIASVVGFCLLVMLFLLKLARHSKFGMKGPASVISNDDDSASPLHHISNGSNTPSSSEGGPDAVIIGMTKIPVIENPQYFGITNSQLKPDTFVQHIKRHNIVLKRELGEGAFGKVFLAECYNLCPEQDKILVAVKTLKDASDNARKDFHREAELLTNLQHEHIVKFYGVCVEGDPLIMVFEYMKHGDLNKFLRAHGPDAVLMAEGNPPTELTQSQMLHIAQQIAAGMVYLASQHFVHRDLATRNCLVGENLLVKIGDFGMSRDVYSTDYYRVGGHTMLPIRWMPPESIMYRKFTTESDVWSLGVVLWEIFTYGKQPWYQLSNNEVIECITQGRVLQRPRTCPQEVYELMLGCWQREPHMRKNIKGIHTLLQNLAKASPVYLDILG

[19] = target: Insulin-like growth factor 1 receptor (Homo sapiens) (UniProt P08069); assay: Inhibition of IGF1R at 1 uM
[20] = target: RAC-alpha serine/threonine-protein kinase (Homo sapiens, UniProt P31749); assay: Inhibition of AKT-1 at 1 uM
[21] = […] in human MDA231 cells assessed as inhibition of cell migration at 10 uM after 12 to 24 hrs by wound healing migration assay relative to control; assay type: functional; conditions: MDA-MB-231
Method in brief: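 MDA-231 cells grown on coverslips for 24 h, wounded by scraping with a micropipette tip, washed, then incubated in fresh medium at 37 °C with or without compound (10 μM final). Wound areas photographed at 12 and 24 h, remaining area measured, DMSO control set to 0% inhibition. Mean ± SD of five independent experiments.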

[22] = system: MDA-MB-231; assay: Cytotoxicity against human MDA231 cells at 10 uM; assay type: functional, cell-based
[23] = system: MDA231; assay: Inhibition of lipoxygenase in human MDA231 cells; assay type: cell-based
[24] = Antiinvasive activity in human MDA231 cells at 10 uM after 48 hrs by Matrigel matrix assay; assay type: functional, MDA-MB-231
Method in brief: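 Serum-starved MDA-231 cells (30,000) placed with or without compound (10 μM) in the upper compartment of 8-µm Matrigel-coated Boyden chambers. Lower compartment held DMEM 0.2% BSA with 10% serum. Invasion ran 48 h, then invaded cells were fixed, stained and counted under a 40× objective. DMSO normalized to 0% inhibition. Mean ± SD, five experiments.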

SMILES | inhibition [1] | inhibition [2] | inhibition [3] | inhibition [4] | inhibition [5] | inhibition [6] | inhibition [7] | inhibition [8] | inhibition [9] | inhibition [10] | inhibition [11] | inhibition [12] | inhibition [13] | inhibition [14] | inhibition [15] | inhibition [16] | inhibition [17] | inhibition [18] | inhibition [19] | inhibition [20] | other results
O=c1c2ccccc2[se]n1-c1ccccc1 [EBSELEN] | 0% | 0% | 0% | 0% | 0% | 0% | 0% | 0% | 0% | 0% | 0% | 0% | 25% | 0% | 0% | 0% | 0% | 0% | 0% | 22% | –
CC(=O)OC[C@H]1O[C@@H](NC(=O)CCCn2[se]c3ccccc3c2=O)[C@H](OC(C)=O)[C@@H](OC(C)=O)[C@@H]1OC(C)=O | 0% | 0% | 0% | 0% | 0% | 0% | 0% | 0% | 0% | 0% | 0% | 0% | 77% | 0% | 0% | 0% | 0% | 0% | 0% | 67% | inhibition at 10 µM [21]: 50%; Activity [22]: inactive; inhibition [23]: inactive; Activity [24]: 50%
O=C(CCCn1[se]c2ccccc2c1=O)N[C@@H]1O[C@H](CO)[C@@H](O)[C@H](O)[C@H]1O | 0% | 0% | 0% | 0% | 0% | 0% | 0% | 0% | 0% | 0% | 0% | 0% | 74% | 0% | 0% | 0% | 0% | 0% | 0% | 60% | inhibition at 10 µM [21]: 50%; Activity [22]: inactive; inhibition [23]: inactive; Activity [24]: 50%
CC(=O)OC[C@H]1O[C@@H](O[C@H]2[C@H](OC(C)=O)[C@@H](OC(C)=O)[C@H](n3[se]c4ccccc4c3=O)O[C@@H]2COC(C)=O)[C@H](OC(C)=O)[C@@H](OC(C)=O)[C@H]1OC(C)=O | 0% | 0% | 0% | 0% | 0% | 0% | 0% | 0% | 0% | 0% | 0% | 0% | 95% | 0% | 0% | 0% | 0% | 0% | 1% | 63% | inhibition at 10 µM [21]: 50%; Activity [22]: inactive; inhibition [23]: inactive; Activity [24]: 50%
